# Measurements: ChEMBL document CHEMBL5724801, “EUbOPEN Chemogenomics Library - Multiplex” (2024)
# “And” between values parts separate entries of the source, which are not always exact repeats. Equal values may be shown once.
# Tested on: Fibroblast
# Experiment: Multiplex assay against human fibroblast
# Type: toxicity, cell-based
# How it was run: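 Cells stained live at seeding with Hoechst33342, BioTracker Green Microtubule Cytoskeleton Dye, MitoTracker Red and Annexin V Alexa Fluor 680 were imaged on a CQ1 microscope at 37°C and 5% CO2 after compound addition. Their classification by CellPathfinder machine-learning gating ran from Hoechst high-intensity objects versus normal cells, to healthy, pyknosed or fragmented nuclei among normal cells, to mitotic or apoptotic among pyknosed cells. Tubulin, mitochondrial-mass and membrane-permeability phenotypes are per cents of healthy-nucleus cells.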
# [1] = 12 h, 1 µM, compound concentration 1 uM
# [2] = 12 h, 10 µM, compound concentration 10 uM
# [3] = 24 h, 1 µM, compound concentration 1 uM
# [4] = 24 h, 10 µM, compound concentration 10 uM
# [5] = 48 h, 1 µM, compound concentration 1 uM
# [6] = 48 h, 10 µM, compound concentration 10 uM
compound,measurement,setting,value
CNc1nc(NCc2ncccn2)c2c(-c3ccc4ncccc4c3)c[nH]c2n1,Population Fragmented Nuclei (%),[1],13.9% and 7.14%
same,Population Healthy Nuclei (%),[1],54.01% and 75.6%
same,Population Hoechst High Intensity Objects (%),[1],0%
same,Population Membrane Permeable-Phenotype (%),[1],2.97% and 3.94%
same,Population Mitochondria Different-Phenotype (%),[1],7.92% and 10.24%
same,Population Mitotic Cells (%),[1],95% and 75.86%
same,Population Normal (%),[1],100%
same,Population Pyknosed Nuclei (%),[1],32.09% and 17.26%
same,Population Tubulin-Different-Phenotype (%),[1],11.88% and 22.83%
same,Total Cell Count,[1],187 and 168
same,Population Apoptotic (%),[2],15.15% and 23.33%
same,Population Fragmented Nuclei (%),[2],8.7% and 4.55%
same,Population Healthy Nuclei (%),[2],70.81% and 81.82%
same,Population Hoechst High Intensity Objects (%),[2],0%
same,Population Membrane Permeable-Phenotype (%),[2],15.79% and 10%
same,Population Mitochondria Different-Phenotype (%),[2],16.67% and 13.89%
same,Population Mitotic Cells (%),[2],84.85% and 76.67%
same,Population Normal (%),[2],100%
same,Population Pyknosed Nuclei (%),[2],20.5% and 13.64%
same,Population Tubulin-Different-Phenotype (%),[2],33.33% and 51.67%
same,Total Cell Count,[2],161 and 220
same,Population Fragmented Nuclei (%),[3],11.26% and 5.29%
same,Population Healthy Nuclei (%),[3],65.37% and 85.29%
same,Population Hoechst High Intensity Objects (%),[3],0%
same,Population Membrane Permeable-Phenotype (%),[3],1.99% and 6.21%
same,Population Mitochondria Different-Phenotype (%),[3],3.31% and 4.83%
same,Population Mitotic Cells (%),[3],98.15% and 87.5%
same,Population Normal (%),[3],100%
same,Population Pyknosed Nuclei (%),[3],23.38% and 9.41%
same,Population Tubulin-Different-Phenotype (%),[3],12.58% and 11.72%
same,Total Cell Count,[3],231 and 170
same,Population Apoptotic (%),[4],23.08% and 26.09%
same,Population Fragmented Nuclei (%),[4],8.06% and 4.98%
same,Population Healthy Nuclei (%),[4],77.96% and 84.62%
same,Population Hoechst High Intensity Objects (%),[4],0%
same,Population Membrane Permeable-Phenotype (%),[4],2.76% and 4.28%
same,Population Mitochondria Different-Phenotype (%),[4],11.72% and 12.83%
same,Population Mitotic Cells (%),[4],76.92% and 73.91%
same,Population Normal (%),[4],100%
same,Population Pyknosed Nuclei (%),[4],13.98% and 10.41%
same,Population Tubulin-Different-Phenotype (%),[4],37.24% and 52.41%
same,Total Cell Count,[4],186 and 221
same,Population Apoptotic (%),[5],11.76% and 6.67%
same,Population Fragmented Nuclei (%),[5],8.43% and 2.79%
same,Population Healthy Nuclei (%),[5],85.06% and 88.83%
same,Population Hoechst High Intensity Objects (%),[5],0%
same,Population Membrane Permeable-Phenotype (%),[5],1.35% and 4.4%
same,Population Mitochondria Different-Phenotype (%),[5],11.26% and 5.66%
same,Population Mitotic Cells (%),[5],88.24% and 93.33%
same,Population Normal (%),[5],100%
same,Population Pyknosed Nuclei (%),[5],6.51% and 8.38%
same,Total Cell Count,[5],261 and 179
same,Population Apoptotic (%),[6],23.08% and 42.86%
same,Population Fragmented Nuclei (%),[6],11.86% and 6.28%
same,Population Healthy Nuclei (%),[6],81.44% and 90.58%
same,Population Hoechst High Intensity Objects (%),[6],0%
same,Population Membrane Permeable-Phenotype (%),[6],5.06% and 7.92%
same,Population Mitotic Cells (%),[6],76.92% and 57.14%
same,Population Normal (%),[6],100%
same,Population Pyknosed Nuclei (%),[6],6.7% and 3.14%
same,Population Tubulin-Different-Phenotype (%),[6],18.35% and 54.46%
same,Total Cell Count,[6],194 and 223
Cl.Clc1cc2cc(c1)-c1cnn3ccc(nc13)NCCOCCO2,Population Apoptotic (%),[1],25.93% and 36.11%
same,Population Fragmented Nuclei (%),[1],12.14% and 4.56%
same,Population Healthy Nuclei (%),[1],61.65% and 80.5%
same,Population Hoechst High Intensity Objects (%),[1],0%
same,Population Membrane Permeable-Phenotype (%),[1],11.02% and 2.58%
same,Population Mitochondria Different-Phenotype (%),[1],4.72% and 10.82%
same,Population Mitotic Cells (%),[1],74.07% and 63.89%
same,Population Normal (%),[1],100%
same,Population Pyknosed Nuclei (%),[1],26.21% and 14.94%
same,Population Tubulin-Different-Phenotype (%),[1],11.02% and 23.2%
same,Total Cell Count,[1],206 and 241
same,Population Apoptotic (%),[2],10.2% and 20.59%
same,Population Fragmented Nuclei (%),[2],10.65% and 5.56%
same,Population Healthy Nuclei (%),[2],66.67% and 78.7%
same,Population Hoechst High Intensity Objects (%),[2],0%
same,Population Membrane Permeable-Phenotype (%),[2],8.33% and 4.71%
same,Population Mitochondria Different-Phenotype (%),[2],12.5% and 18.82%
same,Population Mitotic Cells (%),[2],89.8% and 79.41%
same,Population Normal (%),[2],100%
same,Population Pyknosed Nuclei (%),[2],22.69% and 15.74%
same,Population Tubulin-Different-Phenotype (%),[2],22.22% and 26.47%
same,Total Cell Count,[2],216
same,Population Apoptotic (%),[3],31.43% and 41.38%
same,Population Fragmented Nuclei (%),[3],12.22% and 6.72%
same,Population Healthy Nuclei (%),[3],71.95% and 82.46%
same,Population Hoechst High Intensity Objects (%),[3],0%
same,Population Membrane Permeable-Phenotype (%),[3],6.29% and 4.52%
same,Population Mitochondria Different-Phenotype (%),[3],3.14% and 6.33%
same,Population Mitotic Cells (%),[3],68.57% and 58.62%
same,Population Normal (%),[3],100%
same,Population Pyknosed Nuclei (%),[3],15.84% and 10.82%
same,Population Tubulin-Different-Phenotype (%),[3],15.09% and 21.72%
same,Total Cell Count,[3],221 and 268
same,Population Fragmented Nuclei (%),[4],7.39% and 6.93%
same,Population Healthy Nuclei (%),[4],79.13% and 78.79%
same,Population Hoechst High Intensity Objects (%),[4],0%
same,Population Membrane Permeable-Phenotype (%),[4],3.3%
same,Population Mitochondria Different-Phenotype (%),[4],8.79% and 13.74%
same,Population Mitotic Cells (%),[4],90.32% and 69.7%
same,Population Normal (%),[4],100%
same,Population Pyknosed Nuclei (%),[4],13.48% and 14.29%
same,Population Tubulin-Different-Phenotype (%),[4],20.33% and 33.52%
same,Total Cell Count,[4],230 and 231
same,Population Apoptotic (%),[5],31.03% and 50%
same,Population Fragmented Nuclei (%),[5],12.03% and 5.81%
same,Population Healthy Nuclei (%),[5],75.93% and 90.31%
same,Population Hoechst High Intensity Objects (%),[5],0%
same,Population Membrane Permeable-Phenotype (%),[5],3.28% and 3%
same,Population Mitotic Cells (%),[5],68.97% and 50%
same,Population Normal (%),[5],100%
same,Population Pyknosed Nuclei (%),[5],12.03% and 3.88%
same,Total Cell Count,[5],241 and 258
same,Population Apoptotic (%),[6],16.67% and 38.89%
same,Population Fragmented Nuclei (%),[6],10.79% and 5.86%
same,Population Healthy Nuclei (%),[6],86.72% and 86.61%
same,Population Hoechst High Intensity Objects (%),[6],0%
same,Population Membrane Permeable-Phenotype (%),[6],1.91% and 6.76%
same,Population Mitochondria Different-Phenotype (%),[6],11% and 9.66%
same,Population Mitotic Cells (%),[6],83.33% and 61.11%
same,Population Normal (%),[6],100%
same,Population Pyknosed Nuclei (%),[6],2.49% and 7.53%
same,Population Tubulin-Different-Phenotype (%),[6],13.88% and 38.65%
same,Total Cell Count,[6],241 and 239
